Results on two compounds are retold here after PubChem BioAssay AID2509 (Broad Institute, 2010).

For orientation: inhibition means the relative decrease from the control value, in per cent.

This test deals with human washed platelets, PMA-induced P-selectin, flow cytometry. The test is described as follows: inhibitors of PMA-stimulated platelet P-selectin exposure, selectivity assay for platelet activation inhibitor project, cell-based, fluorescence, flow cytometry, platelets (AID 2509). The note with it: at 30 µM; active compounds read high. The gist of the method:
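System: platelets, PMA-induced surface P-selectin expression / Probe or stimulus: PMA at 5 nM, platelet activating stimulus / Dosing: single compound dose of 30 µM / Schedule: 20 min compound, 15 min PMA, 20 min antibody / Signal: flow cytometry, PE anti-P-selectin label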
In general terms: A flow cytometer gives signals particle by particle.

Active and inactive are the calls of the source.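 How the source made its calls: active means compounds cutting phorbol ester driven platelet P-selectin display by over 50% in every run; inconclusive means over 50% in some runs but not others; inactive means 50% or less in every run.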

Take `C/C(=N/NC(=O)C1CCCC1)c1ccc(NC(=O)C(F)(F)F)cc1`: the inhibition is 9.5% (inactive).
Then `Cc1ccc(-n2c(N)c(C#N)c(-c3ccccc3)c(C#N)c2=O)cc1`, with 5.5% (inactive).
